Source: ChEMBL document CHEMBL4610110, “Targeting mPGES-1 by a Combinatorial Approach: Identification of the Aminobenzothiazole Scaffold to Suppress PGE2 Levels” (ACS Med Chem Lett, 2020)
Activity calls are given as the source filed them. The rule behind the calls is not given here.

Columns and labels:
[1] = target: T1, Prostaglandin E synthase (Homo sapiens) (UniProt O14684); assay: Inhibition of mPGES1 in human A549 cells assessed as reduction in IL-1beta induced PGE2 release by measuring residual activity at 10 uM using PGH2 as substrate preincubated for 15 mins followed by substrate addition and measured after 1 min by RP-UV-HPLC analysis relative to control; assay type: cell-based
T1 sequence (whole entry): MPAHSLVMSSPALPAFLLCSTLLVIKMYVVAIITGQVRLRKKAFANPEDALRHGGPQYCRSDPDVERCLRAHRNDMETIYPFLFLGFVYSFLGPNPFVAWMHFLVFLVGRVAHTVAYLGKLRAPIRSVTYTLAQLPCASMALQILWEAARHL
In short: (§1)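 The enzyme source was microsomes from IL-1β-stimulated A549 cells in a cell-free assay. The read-out was enzymatic conversion of PGH2 (20 μM) to PGE2.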

A549 [2] = assay: Antiproliferative activity against human A549 cells assessed as inhibition of cell viability incubated for 48 hrs by MTT assay; assay type: functional, cell-based; settings: A549, 48 h
In short: (§2)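 A549 cells were exposed to test compounds in an MTT viability assay (5–100 μM for the 48 h and 72 h exposures). IC50 is the mean ± S.D. of single determinations from three independent experiments.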

A549 [3] = assay: Antiproliferative activity against human A549 cells assessed as inhibition of cell viability incubated for 24 hrs by MTT assay; assay type: functional, cell-based; settings: A549, 24 h; in short: as §2
A549 [4] = assay: Antiproliferative activity against human A549 cells assessed as inhibition of cell viability incubated for 72 hrs by MTT assay; assay type: functional, cell-based; settings: A549, 72 h; in short: as §2
Prostaglandin E synthase = target: T2, Prostaglandin E synthase (Homo sapiens, UniProt O14684); assay: Inhibition of mPGES1 in human A549 cells assessed as reduction in IL-1beta induced PGE2 release using PGH2 as substrate preincubated for 15 mins followed by substrate addition and measured after 1 min by RP-UV-HPLC analysis; assay type: cell-based; in short: as §1
T2 sequence (O14684 whole entry): T1 sequence (whole entry)

[5] = target: T1, Prostaglandin E synthase (Homo sapiens); assay: Inhibition of mPGES1 in human A549 cells assessed as reduction in IL-1beta induced PGE2 release incubated for 24 hrs by ELISA; assay type: cell-based
In short: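 A549 cells were incubated for 24 h at 5 or 10 μM in medium with 1% FBS and 10 ng/mL IL-1β. PGE2 released into the medium was quantified by ELISA against DMSO vehicle-treated cells. Values are mean ± SEM (pg/mL) of two independent experiments.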

A549 [6] = assay: Induction of programmed cell death in human A549 cells assessed as accumulation at subG0/G1 phase at 20 to 30 uM incubated for 72 hrs by propidium iodide staining based flow cytometric analysis relative to control; assay type: functional
In short: (§3)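 A549 human lung epithelial cancer cells were exposed to compound at several concentrations for 48 or 72 h. DNA was then stained with propidium iodide, and the percentage of cells in each cycle phase was measured by flow cytometry. The hypodiploid subG0/G1 fraction was read as cell death. Values are mean ± SEM of two independent experiments, each run in triplicate.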

A549 [7] = assay: Induction of programmed cell death in human A549 cells assessed as accumulation at subG0/G1 phase at 20 to 30 uM incubated for 48 hrs by propidium iodide staining based flow cytometric analysis relative to control; assay type: functional; in short: as §3
A549 [8] = assay: Induction of cell cycle arrest in human A549 cells assessed as accumulation at G2/M phase at 30 uM incubated for 72 hrs by propidium iodide staining based flow cytometric analysis; assay type: functional
In short: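 A549 cells were treated at several concentrations for 48 or 72 h, then stained for DNA with propidium iodide. Cell-cycle phase percentages were read by flow cytometry. Values are means ± SEM of two independent experiments, each run in triplicate.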

O=C(Nc1nc2cc(-c3cccc(CO)c3)ccc2s1)c1ccc(F)cc1Cl
Activity [1]: > 30%

Cc1cc(C)c(C(=O)Nc2nc3cc(-c4cccc(C(N)=O)c4)ccc3s2)o1
inhibition [1]: inactive

O=C1OC(O)C(c2cc3ccccc3s2)=C1Br (stereo unspecified)
IC50 (A549 [2]): 12.5 µM
IC50 (A549 [3]): 98.5 µM
IC50 (A549 [4]): 9.1 µM

Cc1cc(C)c(C(=O)Nc2nc3ccc(-c4cccc(CO)c4)cc3s2)o1
IC50 (Prostaglandin E synthase): 2.6 µM
IC50 (A549 [2]): 63.2 µM
inhibition [5]: Dose-dependent effect
IC50 (A549 [3]): 95 µM
IC50 (A549 [4]): 55.2 µM

Cc1cc(C)c(C(=O)Nc2nc3cc(-c4cccc(CO)c4)ccc3s2)o1
Activity [1]: > 30%

NC(=O)c1cccc(-c2ccc3sc(NC(=O)c4ccc(F)cc4C(F)(F)F)nc3c2)c1
Activity (A549 [6]): 7%
IC50 (Prostaglandin E synthase): 1.7 µM
IC50 (A549 [2]): 50.6 µM
inhibition [5]: Dose-dependent effect
Activity (A549 [7]): 6%
IC50 (A549 [3]): 98.3 µM
IC50 (A549 [4]): 19.2 µM

O=C(Nc1nc2ccc(-c3cccc(CO)c3)cc2s1)c1ccccc1Br
Activity (A549 [6]): 18%
IC50 (Prostaglandin E synthase): 0.7 µM
IC50 (A549 [2]): 57.5 µM
inhibition [5]: Dose-dependent effect
Activity (A549 [7]): 5%
IC50 (A549 [3]): 97.5 µM
Activity (A549 [8]): Active
IC50 (A549 [4]): 18.1 µM

O=C(Nc1nc2ccc(-c3cccc(CO)c3)cc2s1)c1ccc(F)cc1Cl
Activity (A549 [6]): inactive
IC50 (Prostaglandin E synthase): 1.4 µM
IC50 (A549 [2]): 71.4 µM
inhibition [5]: Dose-dependent effect
Activity (A549 [7]): inactive
IC50 (A549 [3]): 98.2 µM
IC50 (A549 [4]): 28.5 µM

NC(=O)c1cccc(-c2ccc3sc(NC(=O)c4c(Cl)cccc4Cl)nc3c2)c1
inhibition [1]: inactive

O=C(Nc1nc2cc(-c3cccc(CO)c3)ccc2s1)c1ccccc1Br
Activity [1]: > 30%

O=C(Nc1nc2cc(-c3cccc(CO)c3)ccc2s1)c1c(Cl)cccc1Cl
Activity [1]: > 30%
